Common to all, as to type: functional
Assay [1] relates to P388. Description: Compound was tested for its antitumor activity and the cytotoxicity against P-388 lymphocytic leukemia screen. The settings on record: Mus musculus, read-out: ED50 (the source's name). The gist of the method:
(§1)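 Run per the NIH cytotoxicity protocol. Viable cells were counted by trypan blue exclusion and expressed as a percentage of the 0.05% Tween 80–water control. ED₅₀ was estimated from a semilog plot against drug concentration.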

In assay [2] the test system is L1210. Description: Compound was tested for its antitumor activity and the cytotoxicity against L1210 lymphoid leukemia screen. The following applies: Mus musculus, read-out: ED50 (the source's name). In short, it runs like this:
as §1

Assay [3] deals with KB. The experiment in a line: Compound was tested for its antitumor activity and the cytotoxicity against KB human carcinoma of the nasopharynx screen. The following applies: read-out: ED50 (the source's name). The gist of the method:
as §1

In brackets after ≈: the same amount, converted by molar mass.

As for `C=C1CC(C)(Cn2cnc3c(O)ncnc32)OC1=O` (stereo unspecified), the EC50 in assay [1] was greater than 20 µg/mL; in assay [2] it was 2 µg/mL (≈ 7.68 µM); in assay [3], greater than 10 µg/mL.
With `C=C1CC(C)(Cn2cnc3c(N)ncnc32)OC1=O` (stereo unspecified), the EC50 in assay [1] was greater than 20 µg/mL; in assay [2] it was 0.3 µg/mL (≈ 1.16 µM); in assay [3], 5 µg/mL (≈ 19.3 µM).
The matching figures for `C=C1CC(C)(Cn2c(N)nc3ncnc-3c2O)OC1=O` (stereo unspecified): greater than 20 µg/mL, 1.3 µg/mL (≈ 4.72 µM) and greater than 10 µg/mL.
Consider `COc1cc([C@@H]2c3cc4c(cc3[C@@H](O[C@@H]3O[C@@H]5CO[C@@H](C)O[C@H]5[C@H](O)[C@H]3O)[C@H]3COC(=O)[C@H]23)OCO4)cc(OC)c1O` [ETOPOSIDE], for which the EC50 in assay [1] stood at 1.71 µg/mL (≈ 2.91 µM); in assay [2] it was 1.58 µg/mL (≈ 2.68 µM).

Source of the values: ChEMBL document CHEMBL1123705, “Antitumor agents. 86. Synthesis and cytotoxicity of alpha-methylene-gamma-lactone-bearing purines” (1987).
